Reference: ChEMBL document CHEMBL1133520, “Design, synthesis, and biological evaluation of potent and selective amidino bicyclic factor Xa inhibitors” (J Med Chem, 2000)
Where “and” joins values, the source holds several entries; their conditions need not be identical. Equal values may be shown once.

How the values were obtained:
[1] = molecular target: Prothrombin (Homo sapiens, UniProt P00734); test: Binding affinity against human thrombin
Summary of the method: (§1)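 Human purified enzymes in 0.1 M sodium phosphate, 0.2 M NaCl, 0.5% PEG 6000, pH 7.4. Inhibitor at 0.00316–10 μM in 8 half-log steps. Substrate S2222 for fXa and trypsin, S2366 for thrombin. Hydrolysis rate read at 405 nm over 30 min, with uninhibited controls. Ki calculated from % activity, Km and substrate concentration. Run in duplicate against internal standards.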

[2] = molecular target: Coagulation factor X (Homo sapiens, UniProt P00742); test: Binding affinity against human coagulation factor X
Chain of Coagulation factor X (Homo sapiens, UniProt P00742) (P00742 41-179 limits assumed): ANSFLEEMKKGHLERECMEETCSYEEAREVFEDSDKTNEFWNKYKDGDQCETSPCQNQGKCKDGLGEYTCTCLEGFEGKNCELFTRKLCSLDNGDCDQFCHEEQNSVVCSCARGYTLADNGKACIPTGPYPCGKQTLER
Chain of Coagulation factor X (Homo sapiens, UniProt P00742) (P00742 235-488 limits assumed): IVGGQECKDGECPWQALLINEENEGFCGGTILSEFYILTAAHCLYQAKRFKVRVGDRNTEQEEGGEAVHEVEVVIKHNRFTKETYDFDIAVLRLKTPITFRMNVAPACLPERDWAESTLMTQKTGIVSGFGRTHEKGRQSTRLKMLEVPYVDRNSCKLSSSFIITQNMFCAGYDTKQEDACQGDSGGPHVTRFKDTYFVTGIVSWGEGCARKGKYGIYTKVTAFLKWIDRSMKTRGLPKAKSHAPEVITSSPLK

[3] = molecular target: Serine protease 1 (Homo sapiens, UniProt P07477); test: Binding affinity against human trypsin; summary of the method: as §1
Chain of Serine protease 1 (P07477 whole entry): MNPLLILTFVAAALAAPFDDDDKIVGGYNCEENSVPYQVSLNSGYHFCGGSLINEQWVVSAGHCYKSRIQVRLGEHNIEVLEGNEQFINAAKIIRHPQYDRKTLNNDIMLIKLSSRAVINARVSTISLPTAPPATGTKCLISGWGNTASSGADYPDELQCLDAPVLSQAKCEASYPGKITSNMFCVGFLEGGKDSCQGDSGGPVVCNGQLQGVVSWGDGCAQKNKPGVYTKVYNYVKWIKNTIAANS

[4] = plasma clearance in dog; assay type: ADME, organism-based, Canis lupus familiaris
Summary of the method: (§2)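 Given intravenously (rabbit: 10 mg/kg/h infusion over 60 min; dog: iv). Plasma protein-precipitated with acetonitrile; quantitation limit 5 nM. Noncompartmental fit. Half-life by nonlinear regression, AUC by trapezoidal rule. Clearance = dose/AUC0→∞. Vdss = Cl × MRT, with MRT = AUMC/AUC.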

[5] = Cmax values of the compound; assay type: ADME, organism-based; conditions: in vivo; summary of the method: as §2
[6] = (§3) Half life period of the compound; assay type: ADME; summary of the method: as §2
[7] = Distribution volume at steady state in dog; assay type: ADME, organism-based, Canis lupus familiaris; conditions: in vivo, read-out: Vdss; summary of the method: as §2
[8] = as §3; assay type: ADME; summary of the method: as §2; remark: listed apart in the source
[9] = molecular target: T1, Coagulation factor X (Oryctolagus cuniculus, UniProt O19045); test: Binding affinity against fXa from rabbit purified enzyme
T1 sequence (O19045 whole entry): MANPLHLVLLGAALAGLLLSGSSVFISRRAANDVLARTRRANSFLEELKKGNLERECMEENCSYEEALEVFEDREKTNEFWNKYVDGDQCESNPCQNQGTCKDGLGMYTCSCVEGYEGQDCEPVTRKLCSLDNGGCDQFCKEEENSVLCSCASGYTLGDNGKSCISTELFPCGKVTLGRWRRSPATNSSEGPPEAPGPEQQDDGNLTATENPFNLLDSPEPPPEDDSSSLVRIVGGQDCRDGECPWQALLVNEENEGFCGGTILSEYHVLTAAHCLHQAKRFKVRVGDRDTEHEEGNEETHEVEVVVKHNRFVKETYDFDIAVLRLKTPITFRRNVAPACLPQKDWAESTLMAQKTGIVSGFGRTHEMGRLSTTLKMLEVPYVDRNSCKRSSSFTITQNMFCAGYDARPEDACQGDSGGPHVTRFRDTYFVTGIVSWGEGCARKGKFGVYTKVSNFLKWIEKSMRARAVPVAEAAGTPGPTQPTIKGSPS

[10] = organism: Oryctolagus cuniculus; test: Tested for inhibition of thrombus formation using arterio-venous shunt device in rabbit; assay type: functional
Summary of the method: (§4)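 Rabbit arteriovenous shunt containing silk thread; blood circulated 40 min, then the thread and thrombus were weighed. Compound or saline vehicle infused iv via jugular vein from 1 h before circulation through the end (100 min total). Percent inhibition of thrombus weight per treatment group; ID50 estimated by linear regression.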

[11] = molecular target: T1, Coagulation factor X; test: Binding affinity against Coagulation factor X from rabbit purified enzyme
[12] = tested on: Oryctolagus cuniculus; test: Tested for inhibition of thrombus formation using arterio-venous shunt device in rabbit at 0.008-1 mg/kg/h; assay type: functional; summary of the method: as §4
[13] = organism: Oryctolagus cuniculus; test: Distribution volume at steady state in rabbit; conditions: in vivo, read-out: Vdss
[14] = plasma clearance in rabbit

Ki [1]	Ki [2]	Ki [3]	Compound	also measured
1.2 µM	0.12 µM	0.32 µM	N=C(N)c1ccc2ncn(CC(=O)c3ccc(-c4ccccc4)cc3)c2c1	
17 µM	0.052 µM	0.4 µM	N=C(N)c1ccc2c(c1)C(CC(=O)Nc1ccc(-c3ccccc3S(N)(=O)=O)cc1)CN2 (single isomer, unassigned; (-))	
1.6 µM and 0.9 µM		0.16 µM	N=C(N)c1ccc2[nH]cc(CC(=O)Nc3ccc(-c4ccccc4S(N)(=O)=O)cc3)c2c1	half-life [8]: 1.22 h; clearance [4]: 1.22 L/h/kg; Ki [9]: 0.006 µM; Cmax [5]: 1.51 µM and 8.7 µM; half-life [6]: 0.79 h; ID50 [10]: 1.7 µM/h/kg; Vd [7]: 0.38 L/kg
6.8 µM	0.0031 µM	0.041 µM	N=C(N)c1ccc2cnn(CC(=O)Nc3ccc(-c4ccccc4S(N)(=O)=O)cn3)c2c1	
4.7 µM	0.22 µM	0.48 µM	N=C(N)c1ccc2ncn(CC(=O)Nc3ccc(-c4ccccc4)cc3)c2c1	
12.5 µM	3.9 µM	> 2.5 µM	N=C(N)c1ccc2c(c1)ncn2CC(=O)Nc1ccc(-c2ccccc2)cc1	
2.2 µM	0.0024 µM	0.047 µM	N=C(N)c1ccc2ncn(CC(=O)Nc3ccc(-c4ccccc4S(N)(=O)=O)cc3)c2c1	half-life [8]: 0.96 h; Vd [13]: 3.04 L/kg; clearance [14]: 4.4 L/h/kg; Cmax [5]: 3.85 µM
2.7 µM	0.4 µM	0.13 µM	N=C(N)c1ccc2c(c1)ncn2CC(=O)Nc1ccc(-c2ccccc2S(N)(=O)=O)cc1	
2.8 µM	0.24 µM	0.3 µM	N=C(N)c1ccc2ncn(CC(=O)c3ccc(-c4ccccc4S(N)(=O)=O)cc3)c2c1	
1.5 µM	0.00071 µM	0.14 µM	N=C(N)c1ccc2c(c1)C(CC(=O)Nc1ccc(-c3ccccc3S(N)(=O)=O)cc1)CN2 (single isomer, unassigned; (+))	

Second part, the compound before the results:

Compound	Ki [1]	Ki [2]	Ki [3]	also measured
CCOC(=O)C(CCc1ccc(C(=N)N)cc1)Cn1cnc2ccc(C(=N)N)cc21 (stereo not drawn)	> 21 µM	11.9 µM		
N=C(N)c1ccc2[nH]cc(CC(=O)Nc3ccc(-c4ccccc4S(N)(=O)=O)cc3F)c2c1	2.1 µM	0.0031 µM	0.27 µM	clearance [4]: 1.1 L/h/kg; Cmax [5]: 1.63 µM; half-life [6]: 2.5 h; Vd [7]: 0.87 L/kg
N=C(N)c1ccc2[nH]cc(CC(=O)Nc3ccc(-c4ccccc4S(N)(=O)=O)cc3I)c2c1	0.2 µM	0.0006 µM	0.24 µM	
CN(C(=O)Cc1c[nH]c2ccc(C(=N)N)cc12)c1ccc(-c2ccccc2S(N)(=O)=O)cc1	14 µM	0.041 µM	0.6 µM	
CCOC(=O)C(CCc1cccc(C(=N)N)c1)Cn1cnc2ccc(C(=N)N)cc21 (stereo not drawn)	1.9 µM	0.7 µM	0.82 µM	
CNS(=O)(=O)c1ccccc1-c1ccc(NC(=O)Cc2c[nH]c3ccc(C(=N)N)cc23)cc1	0.9 µM	0.0034 µM	0.12 µM	
CCCNS(=O)(=O)c1ccccc1-c1ccc(NC(=O)Cc2c[nH]c3ccc(C(=N)N)cc23)cc1	0.4 µM	0.008 µM	0.18 µM	
CCOC(=O)C(CCc1ccc(C(=N)N)cc1)Cn1cnc2cc(C(=N)N)ccc21 (stereo not drawn)	> 21 µM	2.2 µM		
Cn1cc(CC(=O)Nc2ccc(-c3ccccc3S(N)(=O)=O)cn2)c2cc(C(=N)N)ccc21	21 µM	0.089 µM	1.5 µM	
CCOC(=O)C(CCc1cccc(C(=N)N)c1)Cn1cnc2cc(C(=N)N)ccc21 (stereo not drawn)	2 µM		0.22 µM	
N=C(N)c1ccc2[nH]cc(CC(=O)Nc3ccc(-c4ccccc4S(N)(=O)=O)cc3Cl)c2c1	0.5 µM	0.0007 µM	0.14 µM	clearance [4]: 3 L/h/kg; Cmax [5]: 0.65 µM; half-life [6]: 1.75 h; ID50 [10]: 0.35 µM/h/kg; Ki [11]: 0.00079 µM; Vd [7]: 2.01 L/kg
N=C(N)c1ccc2c(c1)ncn2CC(=O)c1ccc(-c2ccccc2)cc1	> 21 µM			
Cc1cc(-c2ccccc2S(N)(=O)=O)ccc1NC(=O)Cc1c[nH]c2ccc(C(=N)N)cc12	1 µM	0.0023 µM	0.34 µM	
N=C(N)c1ccc2[nH]cc(CC(=O)Nc3ccc(-c4ccccc4S(N)(=O)=O)cc3Br)c2c1	0.2 µM	0.00032 µM	0.12 µM	ID50 [12]: 0.14 µM/h/kg; clearance [4]: 1.34 L/h/kg; Cmax [5]: 1.43 µM; half-life [6]: 1.8 h; Ki [11]: 0.0009 µM; Vd [7]: 0.67 L/kg
N=C(N)c1ccc2[nH]cc(CC(=O)Nc3ccc(-c4ccccc4S(N)(=O)=O)cn3)c2c1	2.1 µM	0.00092 µM and 0.00044 µM	0.15 µM	clearance [4]: 3.7 L/h/kg; Cmax [5]: 2.2 µM; half-life [6]: 0.4 h; ID50 [10]: 0.3 µM/h/kg; Ki [11]: 0.00093 µM; Vd [7]: 1.9 L/kg
CCNS(=O)(=O)c1ccccc1-c1ccc(NC(=O)Cc2c[nH]c3ccc(C(=N)N)cc23)cc1	0.8 µM	0.0041 µM	0.16 µM	
CN(C)S(=O)(=O)c1ccccc1-c1ccc(NC(=O)Cc2c[nH]c3ccc(C(=N)N)cc23)cc1	1.7 µM	0.007 µM	0.39 µM	
